Results published in ChEMBL document CHEMBL4808215, “Discovery of Selective Small-Molecule Inhibitors for the ENL YEATS Domain” (J Med Chem, 2021).
Active and inactive are the calls of the source. No cut-off for these calls is given here.

Tests used:
Protein ENL = molecular target: T1, Protein ENL (Homo sapiens, UniProt Q03111); assay: Inhibition of human His-ENL YEATS domain and biotinylated H3K9ac peptide interaction by AlphaScreen assay
T1 sequence (Q03111 whole entry): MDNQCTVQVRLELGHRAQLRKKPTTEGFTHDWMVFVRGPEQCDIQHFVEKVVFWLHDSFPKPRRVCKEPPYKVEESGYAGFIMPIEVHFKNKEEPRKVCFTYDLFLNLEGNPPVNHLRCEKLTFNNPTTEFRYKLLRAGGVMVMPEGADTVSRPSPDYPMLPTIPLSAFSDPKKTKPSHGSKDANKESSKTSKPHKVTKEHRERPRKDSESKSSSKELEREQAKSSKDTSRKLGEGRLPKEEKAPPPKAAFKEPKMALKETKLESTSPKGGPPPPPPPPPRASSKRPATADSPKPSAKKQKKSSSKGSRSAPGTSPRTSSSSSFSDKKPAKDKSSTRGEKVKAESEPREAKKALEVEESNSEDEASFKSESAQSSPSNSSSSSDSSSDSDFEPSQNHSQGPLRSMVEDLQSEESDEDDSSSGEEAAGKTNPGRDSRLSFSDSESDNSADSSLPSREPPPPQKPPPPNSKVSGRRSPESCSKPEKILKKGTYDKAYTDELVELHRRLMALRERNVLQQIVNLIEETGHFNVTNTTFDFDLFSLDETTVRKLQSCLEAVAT

Homo sapiens = organism: Homo sapiens; assay: Selectivity ratio of IC50 for human His-AF9 YEATS domain to IC50 for human His-ENL YEATS domain
[1] = molecular target: T2, YEATS domain-containing protein 4 (Homo sapiens, UniProt O95619); assay: Inhibition of human His-GAS41 YEATS domain and biotinylated H3K27ac peptide interaction at 20 uM by AlphaScreen assay
[2] = molecular target: T3, YEATS domain-containing protein 2 (Homo sapiens) (UniProt Q9ULM3); assay: Inhibition of human His-YEATS2 YEATS domain and biotinylated […] peptide interaction at 20 uM by AlphaScreen assay
T3 sequence (whole entry): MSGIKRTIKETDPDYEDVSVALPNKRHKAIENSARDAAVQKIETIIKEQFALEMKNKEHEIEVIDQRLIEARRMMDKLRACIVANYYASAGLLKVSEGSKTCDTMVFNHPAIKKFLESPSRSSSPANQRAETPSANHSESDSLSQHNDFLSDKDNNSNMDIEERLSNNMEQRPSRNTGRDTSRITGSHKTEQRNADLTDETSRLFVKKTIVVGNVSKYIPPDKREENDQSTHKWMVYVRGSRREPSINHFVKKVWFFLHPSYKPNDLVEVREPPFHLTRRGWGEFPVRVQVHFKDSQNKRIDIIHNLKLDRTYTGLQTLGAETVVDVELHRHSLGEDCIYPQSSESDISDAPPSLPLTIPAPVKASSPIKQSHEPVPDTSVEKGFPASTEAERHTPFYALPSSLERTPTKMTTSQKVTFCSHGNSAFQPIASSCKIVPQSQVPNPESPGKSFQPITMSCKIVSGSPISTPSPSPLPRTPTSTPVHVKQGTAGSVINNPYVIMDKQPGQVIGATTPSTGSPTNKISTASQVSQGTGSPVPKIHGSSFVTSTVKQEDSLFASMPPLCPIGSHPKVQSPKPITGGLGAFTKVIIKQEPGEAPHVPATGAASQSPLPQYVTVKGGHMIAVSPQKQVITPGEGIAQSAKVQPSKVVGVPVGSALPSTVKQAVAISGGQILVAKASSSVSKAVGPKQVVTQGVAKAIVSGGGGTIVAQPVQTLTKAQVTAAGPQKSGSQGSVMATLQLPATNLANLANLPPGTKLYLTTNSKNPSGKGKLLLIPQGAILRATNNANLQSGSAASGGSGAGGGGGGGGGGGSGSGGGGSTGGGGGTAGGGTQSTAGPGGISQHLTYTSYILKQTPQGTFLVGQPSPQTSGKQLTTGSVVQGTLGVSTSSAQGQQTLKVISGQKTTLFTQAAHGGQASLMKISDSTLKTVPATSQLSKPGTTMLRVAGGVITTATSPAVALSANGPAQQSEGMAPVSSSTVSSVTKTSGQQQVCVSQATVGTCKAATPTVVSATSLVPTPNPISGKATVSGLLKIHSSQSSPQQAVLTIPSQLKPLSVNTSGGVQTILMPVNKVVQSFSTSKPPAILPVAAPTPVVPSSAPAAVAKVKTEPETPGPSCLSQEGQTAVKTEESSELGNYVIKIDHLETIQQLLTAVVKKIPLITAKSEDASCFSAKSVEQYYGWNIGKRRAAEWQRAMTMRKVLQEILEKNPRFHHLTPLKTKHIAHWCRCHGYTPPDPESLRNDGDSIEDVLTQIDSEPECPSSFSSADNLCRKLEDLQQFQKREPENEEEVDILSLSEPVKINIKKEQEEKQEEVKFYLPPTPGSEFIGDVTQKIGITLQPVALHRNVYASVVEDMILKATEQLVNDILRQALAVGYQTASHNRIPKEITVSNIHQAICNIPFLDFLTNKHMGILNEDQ

Protein AF-9 = molecular target: T4, Protein AF-9 (Homo sapiens, UniProt P42568); assay: Inhibition of human His-AF9 YEATS domain and biotinylated H3K9ac peptide interaction by AlphaScreen assay
T4 sequence (P42568 whole entry): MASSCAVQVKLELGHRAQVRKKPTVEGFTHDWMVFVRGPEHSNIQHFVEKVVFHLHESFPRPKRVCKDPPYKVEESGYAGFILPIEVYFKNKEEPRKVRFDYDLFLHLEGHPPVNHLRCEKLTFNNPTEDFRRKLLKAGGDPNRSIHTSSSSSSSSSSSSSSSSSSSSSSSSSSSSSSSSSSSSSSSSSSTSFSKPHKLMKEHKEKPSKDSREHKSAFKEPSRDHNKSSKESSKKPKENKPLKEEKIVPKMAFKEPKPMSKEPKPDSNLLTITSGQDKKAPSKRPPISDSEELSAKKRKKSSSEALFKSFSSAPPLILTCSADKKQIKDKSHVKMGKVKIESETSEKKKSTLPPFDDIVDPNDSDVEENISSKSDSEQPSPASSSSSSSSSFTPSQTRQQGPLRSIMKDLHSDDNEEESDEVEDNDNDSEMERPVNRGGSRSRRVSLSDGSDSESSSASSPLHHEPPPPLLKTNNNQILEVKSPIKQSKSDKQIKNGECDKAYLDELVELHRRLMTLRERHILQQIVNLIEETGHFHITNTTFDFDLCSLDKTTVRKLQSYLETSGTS

[3] = molecular target: T5, Protein AF-9 (Homo sapiens) (UniProt P42568); assay: Inhibition of human His-AF9 YEATS domain and biotinylated H3K9ac peptide interaction at 20 uM by AlphaScreen assay
T5 sequence (whole entry): T4 sequence (P42568 whole entry)

[4] = molecular target: T6, Protein ENL (Homo sapiens) (UniProt Q03111); assay: Inhibition of human His-ENL YEATS domain and biotinylated H3K9ac peptide interaction at 5 uM by AlphaScreen assay
T6 sequence (whole entry): T1 sequence (Q03111 whole entry)

[5] = molecular target: T2, YEATS domain-containing protein 4; assay: Inhibition of human His-GAS41 YEATS domain and biotinylated H3K27ac peptide interaction by AlphaScreen assay
In short: (§1)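 His-tagged YEATS domains were expressed in E. coli Rosetta-2 (DE3) pLysS and purified on Ni-NTA. Partners were biotinylated peptide on streptavidin donor and Ni2+-chelate acceptor beads: AF9 30 nM with H3K9ac, GAS41 100 nM with H3K27ac, YEATS2 100 nM with H3K27cr. Peptides at 30 nM, buffer 50 mM HEPES pH 7.4, 100 mM NaCl, 0.1% BSA, 0.05% CHAPS. Thirteen-point 3-fold series from 54 μM to 0.1 nM, 4–6 replicates, signal normalised to no-compound control, four-parameter fit.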

[6] = molecular target: T7, YEATS domain-containing protein 2 (Homo sapiens, UniProt Q9ULM3); assay: Inhibition of human His-YEATS2 YEATS domain and biotinylated […] peptide interaction by AlphaScreen assay; in short: as §1
T7 sequence (Q9ULM3 whole entry): T3 sequence (whole entry)

T2 sequence (O95619 whole entry, the tested form may be a part): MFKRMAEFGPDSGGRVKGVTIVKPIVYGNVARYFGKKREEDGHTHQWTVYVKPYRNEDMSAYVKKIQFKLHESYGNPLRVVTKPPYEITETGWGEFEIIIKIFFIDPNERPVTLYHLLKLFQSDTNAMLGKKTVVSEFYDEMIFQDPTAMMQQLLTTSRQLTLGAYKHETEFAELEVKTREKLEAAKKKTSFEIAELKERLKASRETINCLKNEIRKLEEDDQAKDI

Compound | IC50 (Protein ENL) | other results
O=C(NCc1ccc(CNc2ccc(F)cn2)cc1)c1ccc2nncn2c1 | > 5 µM | 
CC(C)c1cnc(NCc2ccc(CNC(=O)c3ccc4nncn4c3)cc2)nc1 | > 1 µM | 
CC(C)(C)C1CCN1Cc1ccc(CNC(=O)c2ccc3nncn3c2)cc1 (stereo unspecified) | 0.264 µM | 
O=C(NCc1ccc(CN2CCCCC2)cc1)c1ccc2nncn2c1 | 0.636 µM | 
CC1CCN1Cc1ccc(CNC(=O)c2ccc3nncn3c2)cc1 (stereo unspecified) | 0.185 µM | 
Cc1cc2ncc(C(=O)NCc3ccc(CN4CCC4)cc3)cn2n1 | > 5 µM | 
CSc1ccc(CNC(=O)c2ccc3nncn3c2)cc1 | 0.23 µM | Ratio (Homo sapiens): 4; inhibition [1]: Active; inhibition [2]: Active; IC50 (Protein AF-9): 1.85 µM; inhibition [3]: Active; inhibition [4]: Active; IC50 [5]: > 54 µM; IC50 [6]: > 54 µM
CC(NC(=O)c1ccc2nncn2c1)c1ccc(CN2CCC2)cc1 (stereo unspecified) | > 1 µM | 
